High-throughput results as filed in PubChem BioAssay.
NR1D1 modulator: modulates human Rev-erb alpha binding to DNA. P20393. Rev-erbα–FITC-DNA binding, fluorescence polarization, 90 min. activity, % at 10 µM. hit rate 0.79% among 370,000. AID 1259318;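 active means activity above about 14%, limit read from the data; passing the limit was not always enough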;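 further: 0% = DMSO wells with 35 nM protein and 100% = DMSO wells with 750 nM protein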
Target sequence (P20393 whole entry, looked up): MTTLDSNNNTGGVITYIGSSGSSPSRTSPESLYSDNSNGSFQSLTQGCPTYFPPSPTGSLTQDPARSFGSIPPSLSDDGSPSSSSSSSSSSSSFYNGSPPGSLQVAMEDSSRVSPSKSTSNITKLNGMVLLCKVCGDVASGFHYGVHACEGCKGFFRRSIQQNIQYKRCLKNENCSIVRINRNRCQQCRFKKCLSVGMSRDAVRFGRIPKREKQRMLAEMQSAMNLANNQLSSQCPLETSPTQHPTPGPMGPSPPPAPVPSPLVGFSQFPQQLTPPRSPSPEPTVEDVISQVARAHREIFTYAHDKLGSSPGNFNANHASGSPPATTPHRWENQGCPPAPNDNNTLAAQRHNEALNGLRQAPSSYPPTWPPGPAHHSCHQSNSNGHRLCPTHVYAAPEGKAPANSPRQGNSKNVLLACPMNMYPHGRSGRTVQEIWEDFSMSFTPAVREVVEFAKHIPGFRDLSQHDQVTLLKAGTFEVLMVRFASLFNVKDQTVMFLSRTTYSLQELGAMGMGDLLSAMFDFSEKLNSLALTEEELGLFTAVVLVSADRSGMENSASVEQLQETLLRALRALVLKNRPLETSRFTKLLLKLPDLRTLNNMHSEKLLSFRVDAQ
NR2E3 ag-1: NR2E3 (human) agonism. GST-NR2E3/biotin-RetCOR TR-FRET, 1536-well. inhibition of corepressor binding, % at 4.78 µM. hit rate 0.12% among 320,000. AID 2300;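 active means percent inhibition above the cutoff of mean plus 3 SD of all tested compounds, set per screening campaign, cut at about 20% in these data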;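 further: 0% = DMSO wells and 100% = biotin wells as full block of FRET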
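System: GST-tagged NR2E3 plus biotinylated RetCOR corepressor; Buffer or medium: pH 7.5 Tris-based buffer; Probe or stimulus: RetCOR corepressor, biotinylated, 7 nM; Doses: compound at 4.8 µM, single dose; Schedule: 5 h incubation at 4 °C; Technique: time-resolved FRET; Evaluation: percent inhibition of TR-FRET ratio; Replication: one well per compound, singlicate testing.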
PG9 Ab binder: binds the HIV-1 gp120 antibody PG9. TR-FRET gp120-PG9 antibody binding. inhibition, % at 6.7 µM. hit rate 0.43% among 360,000. AID 624416; in the data active means inhibition above about 8.5%
GalR3 antagonist: antagonists of human GalR3; HEK293 GalR3-CNG cAMP membrane potential fluorescence; galR3 body fused to GalR1 C-terminus; hit rate 0.44% among 360,000; AID 651719; O60755; inhibition, % at 3 µM;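 active means inhibition above the screen-wide average plus 3 SD, cut at about 13% in these data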;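 further: forskolin and galanin both at EC90 stimulate the cells; cAMP rise reported by CNG channel membrane potential dye signal; 0% = forskolin plus galanin with DMSO and 100% = forskolin alone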
NR2E3 ag-2: human photoreceptor-specific nuclear receptor agonism; AID 602229; inhibition of corepressor binding, % at 3.98 µM; hit rate 0.35% among 360,000; CHO-S Gal4-NCOR/VP16-NR2E3 two-hybrid, luciferase; Q9Y5X4;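 active means inhibition above the mean of all tested compounds plus 3 SD, cut at about 70% in these data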;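 further: 0% = DMSO with NR2E3 transfected cells and 100% = cells lacking NR2E3 construct; higher means lower luciferase signal from less NR2E3 corepressor binding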
PG9 binder conf: PG9 antibody binding, confirmed | shares compounds with PG9 Ab binder | TR-FRET PG9 antibody binding, biochemical | inhibition, % at 6.7 µM | hit rate 90% among 1,500 | AID 651571; in the data active means inhibition above about 9%
PGV04 counter: counter-screen for PG9 binders: binding control antibody PGV04; shares compounds with PG9 Ab binder; TR-FRET PGV04 antibody-gp120 binding, biochemical; inhibition, % at 6.7 µM; hit rate 95% among 1,500; AID 651604; in the data active means inhibition above about 9.5%
PG9 binder DR: small molecules binding HIV-1 gp120 antibody PG9; 95 tested, under 10 active; AID 651848; TR-FRET PG9 antibody-gp120 binding inhibition; IC50, µM; shares compounds with PG9 Ab binder; in the data active means IC50 below about 10 µM
PGV04 binding DR: binds control antibody PGV04 in PG9 counter-screen; shares compounds with PG9 Ab binder; TR-FRET binding to control antibody PGV04; IC50, µM; hit rate 20% among 95; AID 651937
PG126 binding DR: PG126 binding, dose response counter-screen; IC50, µM; shares compounds with PG9 Ab binder; TR-FRET binding to antibody PG126, counterscreen; hit rate 20% among 95
The depositor's hits bear a star; i = inactive; x = no result given. Hits are enriched below; roughly 1.8% of the tested compounds scored in any of these assays. Unless noted, no stated cut-off is given here; in the data, active means IC50 below about 9 µM; inactive means the rest.

SMILES	NR1D1 modulator	NR2E3 ag-1	PG9 Ab binder	GalR3 antagonist	NR2E3 ag-2	PG9 binder conf	PGV04 counter	others
Cc1ccc(C)c(NC(=O)CN(C)C(=O)c2cc3c(s2)CCCCC3)c1	2	0	11*	-4	12	16*	22*
O=C(COC(=O)c1cc(Cl)ccc1O)c1ccc2c(c1)OCO2	8	1	11*	-6	-22	10*	15*
COc1ccc(NC(=O)c2c(NC(=O)CNCC(C)C)sc3c2CCC3)c(OC)c1	1	3	11*	-2	22	9.9*	9.5*	PG9 binder DR=>67;PGV04 binding DR=i;PG126 binding DR=i
CCNC(=O)CSc1nc2cc(S(=O)(=O)Nc3ccc(OC)cc3)ccc2o1	-4	-1	-1	0	18	x	x
Cc1ccc2nc(-c3ccc(NC(=O)CSc4nccc(=O)[nH]4)cc3)sc2c1	10	4	12*	-4	-49	11*	36*
O=C(Cn1nnc(-c2ccccc2Cl)n1)NCc1ccc2c(c1)OCO2	0	16	10*	6	1	11*	14*
Cc1cc(Br)cn2cc(C(=O)O)nc12	-1	6	16*	-2	-16	21*	26*
Cc1cc(SCC(=O)NC2CCCCC2)nc2ccccc12	9	17	18*	-9	5	22*	27*
COc1ccc(NC(=O)N(C)[C@H]2C[C@H]3c4[nH]c5c(-c6cccc(C)c6)cccc5c4CCN3C(=O)[C@H]2[C@H](C)O)cc1	0	x	x	x	x	x	x
O=C(/C=C/c1ccccc1)NC(NC(=S)Nc1cccc(Cl)c1)C(Cl)(Cl)Cl (centres undefined)	5	1	2	-2	4	x	x
NS(=O)(=O)c1cccc(NC(=O)c2ccccc2NS(=O)(=O)c2ccc(F)cc2)c1	-4	6	2	-6	-34	x	x
CC(=O)c1ccc(NC(=O)CCc2nc3sc4c(c3c(=O)[nH]2)CCCC4)cc1	12	-14	11*	-2	10	23*	33*
Cc1ccc2nc(-c3ccc(NC(=O)CNC4CC4)cc3)sc2c1	-1	x	2	-4	-132	x	x
O=S1(=O)N[C@H](Cc2ccccc2)COc2cccc(F)c21	-4	x	0	-3	x	x	x
CN1CCN(CCCNC(=O)c2ccc3c(c2)N(Cc2ccc(F)cc2)CCS3)CC1	5	4	17*	-4	-6	15*	24*
Cc1cc(N2C(=O)C(O)=C(C(=O)c3cc4ccccc4o3)C2c2ccc([N+](=O)[O-])cc2)no1 (centres undefined)	-5	-1	-3	-7	18	x	x
CCC(NC(=O)c1ccc2c(ccn2Cc2cccc(-c3ccccc3C(=O)O)c2)c1)c1ccccc1 (centres undefined)	1	x	x	x	x	x	x
COc1ccc(OC)c(S(=O)(=O)N2CCCCC2C(=O)N2CCN(Cc3ccc(F)cc3)CC2)c1 (centres undefined)	1	x	x	x	x	x	x
N#CC1=C(N)NC(=S)C(C(N)=O)C1c1ccccc1F (centres undefined)	-2	-2	-1	1	11	x	x
CCOc1ccc(-c2nnc3n2N=C(c2ccc(OC)cc2)CS3)cc1	-6	-1	2	1	8	x	x
CN(C)c1ccc(NC(=S)OC2CCC23CCC(c2ccccc2)CC3)cc1 (centres undefined)	-1	x	x	x	x	x	x
CC(=O)c1ccc(N2CCN(S(=O)(=O)c3ccc4c(c3)NC(=O)CC(=O)N4)CC2)cc1	7	1	13*	1	-44	17*	30*
CC(=O)c1cccc(NC(=O)CCc2nnc3ccc(NCc4ccc5c(c4)OCO5)nn23)c1	13	-4	19*	-1	-11	23*	27*
O=C(O)c1cc(-c2ccc(Br)s2)nc2ccccc12	-6	x	17*	-3	-93	25*	68*
CC(C)C[C@H]1COc2cc(Br)ccc2S(=O)(=O)N1Cc1cn(Cc2ccc(Br)cc2)nn1	4	x	x	x	x	x	x
SMILES	NR1D1 modulator	NR2E3 ag-1	PG9 Ab binder	GalR3 antagonist	NR2E3 ag-2	PG9 binder conf	PGV04 counter	others
O=C1N/C(=N\c2ccccn2)SC1Cc1ccc(Cl)cc1 (centres undefined)	13	5	9.3*	5	2	17*	29*
CC(=O)c1c(OC(=O)c2ccccc2)ccnc1C(F)(F)F	-3	2	9.2*	-3	12	11*	11*
CCn1c(CNC(=O)c2ccccc2Cl)cc2ccccc21	7	5	10*	-10	-48	24*	35*
COC(=O)c1cc2c(C)cc3ccc(C)cn3c-2c1C(=O)OC	3	15	11*	-5	-10	17*	22*
S=C(Nc1cccc(Br)c1)OC1CCC12CCC(c1ccccc1)CC2 (centres undefined)	2	x	x	x	x	x	x
CC1(C)OC(=O)C(OCC2CC2)=C1c1ccc(S(C)(=O)=O)cc1	-4	x	x	x	x	x	x
CCN(CC(=O)NCc1cccs1)C(=O)COc1cccc(C(F)(F)F)c1	-6	1	-1	-5	5	x	x
CC[C@H](CCCc1ccc(F)cc1)CN(Cc1ccc(OC)cc1)S(=O)(=O)c1ccc(C)cc1	-2	x	x	x	x	x	x
NC(=O)c1ccc(NC(=O)CNC(=O)c2sc3ccccc3c2Cl)cc1	8	-91	18*	-5	22	22*	28*
NS(=O)(=O)OCCCc1ccccc1	-2	4	1	0	-5	x	x
CC(=O)OCC1=C[C@@H]2OC(=O)C3=CO[C@@H](O[C@@H]4O[C@H](CO)[C@@H](O)[C@H](O)[C@H]4O)[C@H]1[C@@H]32	-7	2	1	-4	-28	x	x
Cc1nc2ccccc2nc1CSc1nncs1	-1	3	9.8*	-2	-7	6	7
CC1CCCCN1C(=O)CSc1nc(C2CC2)nc2c1cnn2-c1ccccc1 (centres undefined)	6	3	-2	-9	-9	x	x
CCCCC1=CC2=C(c3ccco3)C(=O)C(C)(OC(=O)c3ccc(OC)cc3)C(=O)C2=CN1Cc1ccccc1 (centres undefined)	-5	14	24*	-5	-16	28*	33*
O=C(Cn1cnnn1)N[C@@H]1C(=O)N2C(C(=O)O)=C(CSc3nncs3)CS[C@H]12	-7	x	x	x	x	x	x
COc1ccc(CN2C(=O)N3Cc4ccc(C)cc4C3CS2(=O)=O)cc1 (centres undefined)	-3	x	x	x	x	x	x
O=C(Cn1nc(C(=O)O)c2ccccc2c1=O)Nc1cccc(S(=O)(=O)N2CCOCC2)c1	-9	2	-3	1	-30	x	x
CCCC1Cc2c(sc3nc(SC)nc(N)c23)CO1 (centres undefined)	24	4	16*	-3	-35	18*	34*
CCS(=O)(=O)Nc1ccc(-c2ccc(NS(=O)(=O)CC)c(OC)c2)cc1OC	-1	3	17*	-1	12	14*	16*
